Assay results published in publication PMC6130786 (ACS Omega, 2018).
Each block holds one molecule with its values, some of them ahead of it.

Key:
Aβ fibrils = Aβ fibrils (Homo sapiens, UniProt P05067); experiment: Thioflavin-T competition binding assay, Aβ fibrils
How it was run: (§1)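 Fibrils were prepared per earlier work and held fixed at 1 μM. Thioflavin-T was 50 nM with Aβ fibrils and 4 μM with tau fibrils. Test compound at varying concentrations was diluted in 30 mM Tris-HCl pH 7.4 with 0.1% BSA. Incubation was 1.5 h at room temperature, and fluorescence was read at ex 440/30, em 485/20. EC50 came from a one-site competitive fit, Ki = EC50/(1+[ligand]/Kd), as mean ± SD of two assays.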

tau fibrils = tau fibrils (Homo sapiens, UniProt P10636); experiment: Thioflavin-T competition binding assay, tau fibrils
Chain of tau fibrils (P10636 560-692 limits assumed): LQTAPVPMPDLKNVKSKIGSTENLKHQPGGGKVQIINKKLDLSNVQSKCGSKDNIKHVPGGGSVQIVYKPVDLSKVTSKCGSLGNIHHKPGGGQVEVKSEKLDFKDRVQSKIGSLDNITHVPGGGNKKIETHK
How it was run: as §1

Chain of Aβ fibrils (P05067 672-713): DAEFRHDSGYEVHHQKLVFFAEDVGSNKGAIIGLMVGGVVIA

Compound: COc1ccc(/C=C/C(=O)c2nc3ccccc3s2)cc1 [Compound 4, (E)-1-(Benzo[d]thiazol-2-yl)-3-(4-methoxyphenyl)prop-2-en-1-one]
Ki (Aβ fibrils): 353 ± 29.7 nM
Ki (tau fibrils): 716 ± 58.7 nM

Compound: CN(C)c1ccc(/C=C/C(=O)c2nc3ccccc3s2)cc1 [Compound 5, (E)-1-(Benzo[d]thiazol-2-yl)-3-(4-(dimethylamino)phenyl)prop-2-en-1-one]
Ki (Aβ fibrils): 91 ± 12.7 nM

Compound: O=C(/C=C/c1ccc([N+](=O)[O-])cc1)c1nc2ccccc2s1 [Compound 6, (E)-1-(Benzo[d]thiazol-2-yl)-3-(4-nitrophenyl)prop-2-en-1-one]
Ki (Aβ fibrils): 89 ± 26.9 nM

Compound: COc1ccc(/C=C/C(=O)c2nccs2)cc1 [Compound 7, (E)-3-(4-Methoxyphenyl)-1-(thiazol-2-yl)prop-2-en-1-one]
Ki (Aβ fibrils): > 500 nM
Ki (tau fibrils): > 1000 nM

Compound: CN(C)c1ccc(/C=C/C(=O)c2nccs2)cc1 [Compound 8, (E)-3-(4-(Dimethylamino)phenyl)-1-(thiazol-2-yl)prop-2-en-1-one]
Ki (Aβ fibrils): 505 ± 49.5 nM
Ki (tau fibrils): 401 ± 118 nM

Compound: O=C(/C=C/c1ccc([N+](=O)[O-])cc1)c1nccs1 [Compound 9, (E)-3-(4-Nitrophenyl)-1-(thiazol-2-yl)prop-2-en-1-one]
Ki (Aβ fibrils): 404 ± 80.6 nM

Next, values leading:

Ki (Aβ fibrils): > 1000 nM
Ki (tau fibrils): > 1000 nM
Compound: COc1ccc(-c2cc(-c3nccs3)on2)cc1 [Compound 10, 3-(4-Methoxyphenyl)-5-(thiazol-2-yl)isoxazole]

Ki (Aβ fibrils): > 1000 nM
Ki (tau fibrils): > 1000 nM
Compound: COc1ccc(-c2cc(-c3nccs3)n[nH]2)cc1 [Compound 12, 2-(5-(4-Methoxyphenyl)-1H-pyrazol-3-yl)thiazole]

Ki (Aβ fibrils): 327 ± 76.4 nM
Ki (tau fibrils): > 1000 nM
Compound: COc1ccc(/C=C/c2cc(-c3nccs3)[nH]n2)cc1 [Compound 13, (E)-2-(3-(4-Methoxystyryl)-1H-pyrazol-5-yl)thiazole]
